From PubChem BioAssay
PKD1 kinase inh – inhibitors of human PKD1 kinase; Q15139; actives 0.056% (n = 200,000); AID 797; inhibition, % (test concentration not listed); PKD1 kinase fluorescence polarization assay
EBV gp42 block – inhibitors of Epstein-Barr virus glycoprotein 42 | Q1HVG2 | actives 0.42% (n = 220,000) | inhibition, % (tested at 21.74 µM) | Fluorescence polarization binding assay, mP read-out
MEX-5 binding – C. elegans MEX-5 TCR-2 RNA binding activity. activity score (negative = inhibition of binding), % at 10 µM. actives 0.38% (n = 300,000). MEX-5/FITC-TCR2 RNA binding, fluorescence polarization; active compounds read low. AID 1832;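 active means inhibition past about -25% in most replicates, and total fluorescence under double the plate's negative control median, limit read from the data; inconclusive means replicates evenly split on the limit, or fluorescence at least double controls; inactive means too little inhibition in most replicates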
Runt-SMMHC FRET – Runt domain-CBFb-SMMHC interaction inhibition; Q01196+Q13951; Cerulean-Runt/Venus-CBFb-SMMHC FRET ratio 530/480, 1 h; inhibition, % at 20 µM; actives 0.74% (n = 220,000); AID 1434;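 active means mean inhibition across duplicate retests at 20 µM reaching about 50%, limit read from the data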;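 further: inhibitors lower the FRET ratio by blocking Runt binding to CBFb-SMMHC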
Target sequence (Q01196 whole entry, looked up, the tested form may be a part): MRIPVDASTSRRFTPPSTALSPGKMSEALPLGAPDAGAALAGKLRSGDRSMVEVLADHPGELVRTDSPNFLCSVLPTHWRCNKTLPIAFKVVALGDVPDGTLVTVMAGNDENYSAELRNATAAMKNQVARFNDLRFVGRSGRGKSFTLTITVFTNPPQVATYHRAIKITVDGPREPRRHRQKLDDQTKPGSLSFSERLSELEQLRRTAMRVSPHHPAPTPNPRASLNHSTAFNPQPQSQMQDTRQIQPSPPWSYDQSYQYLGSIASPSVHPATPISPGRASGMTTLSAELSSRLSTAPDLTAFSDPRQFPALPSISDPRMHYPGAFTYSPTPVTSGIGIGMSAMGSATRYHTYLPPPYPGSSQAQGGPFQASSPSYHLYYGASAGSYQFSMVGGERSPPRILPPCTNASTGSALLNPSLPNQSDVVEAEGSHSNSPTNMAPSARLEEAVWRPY
Target sequence (Q13951 whole entry, looked up, the tested form may be a part): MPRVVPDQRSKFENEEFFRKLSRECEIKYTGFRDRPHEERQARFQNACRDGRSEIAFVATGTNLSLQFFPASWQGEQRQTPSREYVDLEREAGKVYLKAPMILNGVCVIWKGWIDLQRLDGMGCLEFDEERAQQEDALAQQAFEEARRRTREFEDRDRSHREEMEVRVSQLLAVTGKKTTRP
Runt-CBFb FRET – blocks binding of human RUNX1 Runt domain to CBFb; Cerulean-Runt/Venus-CBFb FRET ratio 530/480, 1 h; inhibition, % at 20 µM; actives 0.46% (n = 220,000);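 active means inhibition over about 50% at 20 µM in the single-dose screen, limit read from the data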
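test system = Cerulean-Runt domain fusion protein, energy donor | probe or stimulus = Venus-CBFb binding partner, 100 nM | incubation = two 1 h room-temperature incubations shielded from light | detection = fluorescence energy transfer, 422 nm excitation, 530/480 nm emission | measure = loss of energy transfer signal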
RanGTP-Imp inh – disruptors of Ran-importin-beta complex formation – biochemical, FRET, CFP-Ran, YFP-importin-beta, homogeneous, primary screen; cell-free CFP-Ran/YFP-importin-beta FRET ratio; inhibition, % (concentration not given with the values); actives 1.1% (n = 300,000);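 active means more than half of the replicate wells show a fall in the fluorescence ratio signal beyond about 16%, limit read from the data, passing the limit was not always enough; inconclusive means exactly half of the replicate wells pass the set limit; inactive means fewer than half of replicates pass the limit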
Of the large screens only hits and unclear results are named; the others gave an inactive call. Rows were chosen to be rich in hits. Some 2% of all compounds tested hit in one or more screens of this group. Unless noted, no stated cut-off is given here; in the data, active means inhibition above about 50%; inactive means the rest.

CCc1ccccc1NC(=O)CCc1nc(-c2cccs2)no1	none
C=CCSc1nnc(N2C(=O)C(O)=C(C(=O)c3ccco3)C2c2ccccc2F)s1 (stereo not drawn)	MEX-5 binding -35.3 (no result: PKD1 kinase inh, EBV gp42 block, Runt-SMMHC FRET, Runt-CBFb FRET)
COc1ccc(OC)c(NC(=O)C2CCN(S(=O)(=O)c3cccs3)CC2)c1	none
Cn1c(=O)c(/C=C/c2ccccc2)nc2ccccc21	Runt-SMMHC FRET 98.8, RanGTP-Imp inh 52.9
C/C(=N\Nc1nc(-c2cc(C)ccc2C)cs1)c1cc2c(ccc3ccccc32)oc1=O	Runt-CBFb FRET 64.4, RanGTP-Imp inh 63.7 (no result: Runt-SMMHC FRET)
CCCc1ccccc1OCCNS(=O)(=O)c1cc2c(cc1C)OCC(=O)N2	none (no result: PKD1 kinase inh, EBV gp42 block, Runt-SMMHC FRET, Runt-CBFb FRET)
C(=N\n1cnnc1)/c1ccc(N2CCOCC2)cc1	RanGTP-Imp inh inconclusive
c1ccc(N2CCN(c3nc4ccccc4n4nnnc34)CC2)cc1	RanGTP-Imp inh 43.6
Cc1cc(=O)oc2cc(OC(=O)c3cncc(Br)c3)ccc12	Runt-SMMHC FRET 59
CC(/C=C/C(=O)c1ccc(C)cc1)=C\c1ccccc1	none
Cc1c(O)c2c3c(cccc3c1O)C(=O)N(c1ccccc1)C2=O	EBV gp42 block 83, MEX-5 binding inconclusive
O=c1cc(-c2ccccc2)c2cc(Cl)c(O)c(CN3CCOCC3)c2o1	none (no result: PKD1 kinase inh)
N#C/C(=C/c1ccc(N2CCCCCC2)o1)c1ccc(F)cc1	RanGTP-Imp inh 26.8 (no result: Runt-SMMHC FRET, Runt-CBFb FRET)
COc1c(OC)c2[nH]c(=O)cc3c4ccccc4n(c1=O)c23	RanGTP-Imp inh 157 (no result: PKD1 kinase inh, EBV gp42 block, Runt-SMMHC FRET, Runt-CBFb FRET)
C(=N\n1cnnc1)/c1ccc(N2CCOCC2)s1	Runt-SMMHC FRET 69.9
CN1CCc2c(sc(/N=C/c3ccco3)c2C(N)=O)C1	Runt-SMMHC FRET 62, Runt-CBFb FRET 106
COc1ccc(OC)c(NC(=O)C2CCN(C(=O)c3cccs3)CC2)c1	Runt-CBFb FRET 65.5
CN1CCN(Cc2c(O)ccc3c(=O)c(Oc4ccccc4Cl)c(C(F)(F)F)oc23)CC1	RanGTP-Imp inh 22.2
COc1cccc(OC)c1NC(=O)C1CCCN1C(=O)Nc1cccc(Cl)c1 (stereo not drawn)	none (no result: PKD1 kinase inh, EBV gp42 block, Runt-SMMHC FRET, Runt-CBFb FRET)
Cc1cc(C)c2c(N)c(-c3nc4ccccc4[nH]3)sc2n1	RanGTP-Imp inh 21
CCOc1ccc(N(CC(N)=O)S(=O)(=O)c2ccc(F)cc2)cc1	none
O=[N+]([O-])c1ccc(Sc2ccccc2)nc1	none
O=C(O)c1ccc2c3c(cccc13)C(=O)N(c1ccccc1)C2=O	RanGTP-Imp inh inconclusive
Cc1ccc(S(=O)(=O)C(C#N)c2nc3ccccc3nc2N2CCN(C)CC2)cc1C (stereo not drawn)	RanGTP-Imp inh 94
CC1OC23CCCCC2C(C#N)(C(=N)O3)C1(C#N)C#N (stereo not drawn)	none
O=C(NC(=S)Nc1ccc(CN2CCOCC2)cc1)c1ccc(-c2cccc(Cl)c2)o1	none (no result: PKD1 kinase inh)
CSc1nc(N(C)CCO)c2sc3nc(-c4ccco4)c4c(c3c2n1)CCC4	EBV gp42 block 87.0
CCCCC(=O)Nc1nn(CC)c2nc3c(C)cccc3cc12	RanGTP-Imp inh 37 (no result: PKD1 kinase inh, EBV gp42 block, Runt-SMMHC FRET, Runt-CBFb FRET)
CSc1nnc(N2C(=O)C(O)=C(C(=O)c3ccco3)C2c2ccccc2)s1 (stereo not drawn)	MEX-5 binding -39.8 (no result: PKD1 kinase inh, EBV gp42 block, Runt-SMMHC FRET, Runt-CBFb FRET)
c1ccc(CSc2nnc(-c3ccccc3)c(-c3ccccc3)n2)cc1	none (no result: PKD1 kinase inh, EBV gp42 block, Runt-SMMHC FRET, Runt-CBFb FRET)
Cc1cccn2c(=O)c3cc(C#N)c(=O)n(-c4c(C)n(C)n(-c5ccccc5)c4=O)c3nc12	none
Cn1c(/N=C/c2c(O)ccc3ccccc23)nc2ccccc21	EBV gp42 block 157.3 (no result: MEX-5 binding, RanGTP-Imp inh)
O=C1CC(c2ccc(O)cc2)Oc2cc(O)cc(O)c21 (stereo not drawn)	none
O=c1oc2c(CN3CCOCC3)c(O)c(Cl)cc2c2c1CCC2	Runt-SMMHC FRET 176, Runt-CBFb FRET 104 (no result: MEX-5 binding, RanGTP-Imp inh)
Cc1ccc2[nH]c3c(c2c1)SC(C)(C)CC3=O	RanGTP-Imp inh 21.0
CCOC(=O)c1c(NC(=O)C2=COCCO2)sc2c1CCN(C(=O)OC)C2	none (no result: PKD1 kinase inh, EBV gp42 block, Runt-SMMHC FRET, Runt-CBFb FRET)
COc1ccc(-c2nnc(-c3ccc(N(C)C)cc3)o2)cc1	none
CCOC(=O)C1(Cc2ccc(OC)cc2)CCN(C(=O)c2csc(C)n2)CC1	none
Cc1cc(NC(=O)CCN2CCC(C(N)=O)CC2)ccc1Br	RanGTP-Imp inh 59
CCCCn1c(=N)c(S(=O)(=O)c2ccc(Br)cc2)cc2c(=O)n3cccc(C)c3nc21	none (no result: PKD1 kinase inh, EBV gp42 block, Runt-SMMHC FRET, Runt-CBFb FRET)
CC(=O)NNC(=O)CCn1c2c(c3ccccc31)CCCC2	none (no result: PKD1 kinase inh)
Cc1ccc(C)c(NC(=O)CCC(=O)N/N=C/c2cc([N+](=O)[O-])ccc2O)c1	RanGTP-Imp inh inconclusive
COc1ccccc1-n1c(C)c2c(OC)cccc(=O)c2c1C	none
O=C(O)Cn1c2c(c3ccccc31)CCCC2	RanGTP-Imp inh 29
CCOC(=O)Cc1cc(=O)[nH]c(/N=C(\N)Nc2ccc(C)c(C)c2)n1	none
Cc1ccc(C(=O)Nc2c3c(nn2C(C)(C)C)CS(=O)(=O)C3)cc1C	Runt-CBFb FRET 98
CN(C)c1nc2ccccc2n(C)c1=O	none
Cc1cc(C(=O)COc2cccc3cccnc23)c(C)n1C	RanGTP-Imp inh 89.6
Oc1ccc(Br)cc1-c1ccnn1-c1ccccc1	none (no result: PKD1 kinase inh, EBV gp42 block, Runt-SMMHC FRET, Runt-CBFb FRET)
